{"source": "ChEMBL document CHEMBL2203196", "about": "“Synthesis, antiproliferative and apoptotic activities of N-(6(4)-indazolyl)-benzenesulfonamide derivatives as potential anticancer agents” (Eur J Med Chem, 2012)"}
{"system": "A549", "experiment": "Cytotoxicity against human A549 cells after 72 hrs by MTT assay", "format": "functional, cell-based", "conditions": "A549, 72 h", "method_in_brief": "(§1)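 Cells plated at 900–1800/well for exponential growth, centrifuged 275 g 2 min, left 6–8 h, then exposed 72 h to at least 5 concentrations (1:10 serial dilutions) in duplicate; MTT read-out; IC₅₀ from single concentration–response curves; mean ± SD of 3–9 experiments.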", "units": {"IC50": "µM"}}
{"smiles": "C=CCn1ncc2c(NS(=O)(=O)c3ccc(C)cc3)ccc(OCC)c21", "IC50": 100}
{"smiles": "Cc1ccc(S(=O)(=O)Nc2ccc3c(Br)n[nH]c3c2)cc1", "IC50": "> 100"}
{"smiles": "CCOc1ccc(NS(=O)(=O)c2ccc(C)cc2)c2cn[nH]c12", "IC50": 58.5}
{"smiles": "Cc1ccc(S(=O)(=O)Nc2ccc3c[nH]nc3c2)cc1", "IC50": "> 100"}
{"smiles": "Cc1ccc(S(=O)(=O)Nc2ccc3c(Br)nn(S(=O)(=O)c4ccc(C)cc4)c3c2)cc1", "IC50": 104}
{"smiles": "C=CCn1cc2ccc(NS(=O)(=O)c3ccc(C)cc3)c(OCC)c2n1", "IC50": "> 100"}
{"smiles": "Cc1ccc(S(=O)(=O)Nc2cccc3[nH]ncc23)cc1", "IC50": "> 100"}
{"smiles": "Cc1ccc(S(=O)(=O)Nc2cccc3[nH]nc(Br)c23)cc1", "IC50": 82.4}
{"system": "A2780", "experiment": "Cytotoxicity against human A2780 cells after 72 hrs by MTT assay", "format": "functional, cell-based", "conditions": "A2780, 72 h", "method_in_brief": "as §1", "units": {"IC50": "µM"}}
{"smiles": "C=CCn1ncc2c(NS(=O)(=O)c3ccc(C)cc3)ccc(OCC)c21", "IC50": 61.6}
{"smiles": "Cc1ccc(S(=O)(=O)Nc2ccc3c(Br)n[nH]c3c2)cc1", "IC50": 101}
{"smiles": "CCOc1ccc(NS(=O)(=O)c2ccc(C)cc2)c2cn[nH]c12", "IC50": 55.1}
{"smiles": "Cc1ccc(S(=O)(=O)Nc2ccc3c[nH]nc3c2)cc1", "IC50": 86.6}
{"smiles": "Cc1ccc(S(=O)(=O)Nc2ccc3c(Br)nn(S(=O)(=O)c4ccc(C)cc4)c3c2)cc1", "IC50": 74.7}
{"smiles": "C=CCn1cc2ccc(NS(=O)(=O)c3ccc(C)cc3)c(OCC)c2n1", "IC50": "> 100"}
{"smiles": "Cc1ccc(S(=O)(=O)Nc2cccc3[nH]ncc23)cc1", "IC50": "> 100"}
{"smiles": "Cc1ccc(S(=O)(=O)Nc2cccc3[nH]nc(Br)c23)cc1", "IC50": 70.9}
{"system": "P388", "experiment": "Cytotoxicity against mouse P388 cells after 72 hrs by MTT assay", "format": "functional, cell-based", "conditions": "P388, 72 h", "method_in_brief": "as §1", "units": {"IC50": "µM"}}
{"smiles": "C=CCn1ncc2c(NS(=O)(=O)c3ccc(C)cc3)ccc(OCC)c21", "IC50": 51.8}
{"smiles": "Cc1ccc(S(=O)(=O)Nc2ccc3c(Br)n[nH]c3c2)cc1", "IC50": 66.6}
{"smiles": "CCOc1ccc(NS(=O)(=O)c2ccc(C)cc2)c2cn[nH]c12", "IC50": 43.5}
{"smiles": "Cc1ccc(S(=O)(=O)Nc2ccc3c[nH]nc3c2)cc1", "IC50": 71.3}
{"smiles": "Cc1ccc(S(=O)(=O)Nc2ccc3c(Br)nn(S(=O)(=O)c4ccc(C)cc4)c3c2)cc1", "IC50": 51.3}
{"smiles": "C=CCn1cc2ccc(NS(=O)(=O)c3ccc(C)cc3)c(OCC)c2n1", "IC50": 68.9}
{"smiles": "Cc1ccc(S(=O)(=O)Nc2cccc3[nH]ncc23)cc1", "IC50": 85.5}
{"smiles": "Cc1ccc(S(=O)(=O)Nc2cccc3[nH]nc(Br)c23)cc1", "IC50": 53.9}
